Measurements taken from ChEMBL document CHEMBL1800019, “Highly potent activity of (1R,2R,6S)-3-methyl-6-(prop-1-en-2-yl)cyclohex-3-ene-1,2-diol in animal models of Parkinson's disease” (2011).
The source made the active and inactive calls. No cut-off for these calls is given here.

Tests used:
Mus musculus [1] = test: Antiparkinsonian effect against MPTP-induced hypokinesia in C57/BL6 mouse assessed as movement distance at 20 mg/kg, po administered 15 mins after 30 mg/kg, ip MPTP challenge […] for 2 mins (reference value: 276.8 +/- 27.8 cm); type: functional, C57Bl/6
Mus musculus [2] = test: Antiparkinsonian effect against MPTP-induced hypokinesia in C57/BL6 mouse assessed as number of upright postures at 20 mg/kg, po administered 15 mins after 30 mg/kg, ip MPTP challenge measured after 1.5 hrs of compound administration for 2 mins (reference value: 6.5 +/- 1.3 upright postures); type: functional, C57Bl/6
Method in brief: (§1)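 Male C57BL/6 mice (25–30 g) were given MPTP 0.17 mmol/kg (30 mg/kg) ip and, 15 min later, test agent 0.12 mmol/kg (20 mg/kg) po. Controls received saline. An open-field test (Tru Scan) was run 1.5 h after MPTP for 2 min, recording acts, locomotion time, distance, speed, upright postures and explored holes.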

Mus musculus [3] = test: Antiparkinsonian effect against MPTP-induced hypokinesia in C57/BL6 mouse assessed as time of locomotory activity at 20 mg/kg, po administered 15 mins after 30 mg/kg, ip MPTP challenge measured after 1.5 hrs of compound administration for 2 mins (reference value: 58.3 +/- 3.9 sec); type: functional, C57Bl/6; method in brief: as §1
Mus musculus [4] = test: Antiparkinsonian effect against MPTP-induced hypokinesia in C57/BL6 mouse assessed as number of locomotory acts at 20 mg/kg, po administered 15 mins after 30 mg/kg, ip MPTP challenge measured after 1.5 hrs of compound administration for 2 mins (reference value: 84.1 +/- 1.9 locomotor acts); type: functional, C57Bl/6; method in brief: as §1
Mus musculus [5] = test: Antiparkinsonian effect against MPTP-induced hypokinesia in C57/BL6 mouse assessed as movement speed at 20 mg/kg, po administered 15 mins after 30 mg/kg, ip MPTP challenge measured after 1.5 hrs of compound administration for 2 mins (reference value: 2.3 +/- 0.2 cm/s); type: functional, C57Bl/6; method in brief: as §1
Mus musculus [6] = test: Antiparkinsonian effect against MPTP-induced hypokinesia in C57/BL6 mouse assessed as number of holes explored at 20 mg/kg, po administered 15 mins after 30 mg/kg, ip MPTP challenge measured after 1.5 hrs of compound administration for 2 mins (reference value: 15.6 +/- 3.3 holes explored); type: functional, C57Bl/6; method in brief: as §1
Rattus norvegicus [7] = test: Antiparkinsonian effect against MPTP-induced hypokinesia in Wistar rat assessed as time of locomotory activity at 20 mg/kg, po administered 30 days post 40 mg/kg, ip MPTP challenge measured on 30th day 2 hrs post compound administration for 2 mins (reference value: 69.7 +/- 2.1 sec)
Rattus norvegicus [8] = test: Antiparkinsonian effect against MPTP-induced hypokinesia in Wistar rat assessed as movement distance at 20 mg/kg, po administered 30 days post ip MPTP challenge measured on 30th day 2 hrs post compound administration for 2 mins (reference value: 367 +/- 21.2 cm)
Mus musculus [9] = test: Antiparkinsonian effect against MPTP-induced hypokinesia in C57/BL6 mouse assessed as number of holes explored at 20 mg/kg, po administered 24 hrs after 4 X 20 mg/kg, ip MPTP challenge measured after 2 hrs of compound administration for 2 mins (reference value: 4.1 +/- 1.1 holes explored); type: functional, C57Bl/6
Rattus norvegicus [10] = test: Antiparkinsonian effect against MPTP-induced hypokinesia in Wistar rat assessed as number of upright postures at 20 mg/kg, po administered 30 days post 40 mg/kg, ip MPTP challenge measured on 30th day 2 hrs post compound administration for 2 mins (reference value: 14.6 +/- 1.8 upright postures)
Mus musculus [11] = test: Antiparkinsonian effect against MPTP-induced hypokinesia in C57/BL6 mouse assessed as movement speed at 20 mg/kg, po administered 24 hrs after 4 X 20 mg/kg, ip MPTP challenge measured after 2 hrs of compound administration for 2 mins (reference value: 4.6 +/- 0.2 cm/s); type: functional, C57Bl/6
Mus musculus [12] = test: Antiparkinsonian effect against MPTP-induced hypokinesia in C57/BL6 mouse assessed as time of locomotory activity at 20 mg/kg, po administered 24 hrs after 4 X 20 mg/kg, ip MPTP challenge measured after 2 hrs of compound administration for 2 mins (reference value: 90.0 +/- 1.4 sec); type: functional, C57Bl/6
Rattus norvegicus [13] = test: Antiparkinsonian effect against MPTP-induced hypokinesia in Wistar rat assessed as number of locomotory acts at 20 mg/kg, po administered 30 days post 20 mg/kg, ip MPTP challenge measured on 30th day 2 hrs post compound administration for 2 mins (reference value: 80.3 +/- 2.5 locomotor acts); type: functional
Mus musculus [14] = test: Antiparkinsonian effect against MPTP-induced hypokinesia in C57/BL6 mouse assessed as number of upright postures at 20 mg/kg, po administered 24 hrs after 4 X 20 mg/kg, ip MPTP challenge measured after 2 hrs of compound administration for 2 mins (reference value: 24.9 +/- 3.3 upright postures); type: functional, C57Bl/6
Rattus norvegicus [15] = test: Inhibition of haloperidol-induced catalepsy in Wistar rat at 20 mg/kg, po administered 10 mins before haloperidol challenge measured for 30 to 240 mins; type: functional, organism-based; set-up: dose 20 mg/kg
Method in brief: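 Male Wistar rats (six per group) were dosed po with 0.12 mmol/kg (20 mg/kg), and 10 min later received haloperidol 4.0 μmol/kg (1.5 mg/kg) ip in saline. Controls received haloperidol only. Immobility time on parallel bars was recorded at 30, 60, 120, 180 and 240 min at rt. Total catalepsy duration and % cataleptic animals were scored.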

Mus musculus [16] = test: Antiparkinsonian effect against MPTP-induced hypokinesia in C57/BL6 mouse assessed as movement distance at 20 mg/kg, po administered 24 hrs after 4 X 20 mg/kg, ip MPTP challenge measured after 2 hrs of compound administration for 2 mins (reference value: 556.7 +/- 19.6 cm); type: functional, C57Bl/6
Rattus norvegicus [17] = test: Antiparkinsonian effect against MPTP-induced hypokinesia in Wistar rat assessed as number of holes explored at 20 mg/kg, po administered 30 days post ip MPTP challenge measured on 30th day 2 hrs post compound administration for 2 mins (reference value: 4.6 +/- 0.9 holes explored)
Rattus norvegicus [18] = test: Antiparkinsonian effect against MPTP-induced hypokinesia in Wistar rat assessed as movement speed at 20 mg/kg, po administered 30 days post ip MPTP challenge measured on 30th day 2 hrs post compound administration for 2 mins (reference value: 3.0 +/- 0.2 cm/s)
Mus musculus [19] = test: Antiparkinsonian effect against MPTP-induced hypokinesia in C57/BL6 mouse assessed as number of locomotory acts at 20 mg/kg, po administered 24 hrs after 4 X 20 mg/kg, ip MPTP challenge measured after 2 hrs of compound administration for 2 mins (reference value: 73.3 +/- 2.3 locomotor acts); type: functional, C57Bl/6
Rattus norvegicus [20] = test: Antiparkinsonian effect against MPTP-induced hypokinesia in Wistar rat assessed as time of locomotory activity at 10 mg/kg, po administered 30 days post 20 mg/kg, ip MPTP challenge measured on 30th day 2 hrs post compound administration for 2 mins (reference value: 69.7 +/- 2.1s); type: functional
Rattus norvegicus [21] = test: Antiparkinsonian effect against MPTP-induced hypokinesia in Wistar rat assessed as number of locomotory acts at 10 mg/kg, po administered 30 days post 40 mg/kg, ip MPTP challenge measured on 30th day 2 hrs post compound administration for 2 mins (reference value: 80.3 +/- 2.5 locomotor acts)
Rattus norvegicus [22] = test: Antiparkinsonian effect against MPTP-induced hypokinesia in Wistar rat assessed as number of holes explored at 10 mg/kg, po administered 30 days post 20 mg/kg, ip MPTP challenge measured on 30th day 2 hrs post compound administration for 2 mins (reference value: 4.6 +/- 0.9 holes explored); type: functional
Rattus norvegicus [23] = test: Antiparkinsonian effect against MPTP-induced hypokinesia in Wistar rat assessed as movement distance at 10 mg/kg, po administered 30 days post 20 mg/kg, ip MPTP challenge measured on 30th day 2 hrs post compound administration for 2 mins (reference value: 367 +/- 21.2 cm); type: functional
Rattus norvegicus [24] = test: Antiparkinsonian effect against MPTP-induced hypokinesia in Wistar rat assessed as number of upright postures at 10 mg/kg, po administered 30 days post 20 mg/kg, ip MPTP challenge measured on 30th day 2 hrs post compound administration for 2 mins (reference value: 14.6 +/- 1.8 upright postures); type: functional

Compound	Movement distance (Mus musculus [1])	Activity (Mus musculus [2])	Time (Mus musculus [3])	Activity (Mus musculus [4])	Activity (Mus musculus [5])	Activity (Mus musculus [6])	also measured
C=C(C)[C@@H]1CC=C(C)[C@@H](O)[C@H]1O	212.4 cm	4	45.5 s	64.9	1.7 cm/s	3.5	–
C=C(C)[C@@H]1CC=C(C)[C@@H](O)[C@@H]1O	332.6 cm	3.2	64 s	78.6	2.7 cm/s	13.1	Time (Rattus norvegicus [7]): 62.6 s; Activity (Rattus norvegicus [8]): 305.6 cm; Activity (Mus musculus [9]): 6.5; Activity (Rattus norvegicus [10]): 10.7; Activity (Mus musculus [11]): 3.6 cm/s; Time (Mus musculus [12]): 74.8 s; Activity (Rattus norvegicus [13]): 81.9; Activity (Mus musculus [14]): 14.8; inhibition (Rattus norvegicus [15]): Active; Activity (Mus musculus [16]): 439.6 cm; Activity (Rattus norvegicus [17]): 4.3; Activity (Rattus norvegicus [18]): 2.5 cm/s; Activity (Mus musculus [19]): 80.5
C=C(C)[C@H]1CC=C(C)[C@@H](O)[C@H]1O	257.7 cm	7.9	56.6 s	82.4	2.1 cm/s	8.1	–
C=C(C)[C@@H]1CC=C(C)[C@H](O)[C@H]1O	253.3 cm	10.3	55.7 s	77.4	2.1 cm/s	8.1	–
C=C(C)[C@H]1CC=C(C)[C@H](O)[C@H]1O	147.8 cm	2.5	34.9 s	57.9	1.1 cm/s	4.4	–
N[C@@H](Cc1ccc(O)c(O)c1)C(=O)O [LEVODOPA]	–	–	–	–	–	–	Time (Rattus norvegicus [20]): 65.1 s; Activity (Rattus norvegicus [21]): 86; Activity (Rattus norvegicus [22]): 4.6; Activity (Rattus norvegicus [23]): 316.8 cm; Activity (Rattus norvegicus [24]): 9.6
C=C(C)[C@@H]1CC=C(C)[C@H](O)[C@@H]1O	55.9 cm	1.7	15 s	28.5	0.4 cm/s	0.9	–
C=C(C)[C@H]1CC=C(C)[C@H](O)[C@@H]1O	245.9 cm	3.1	55.6 s	80.2	1.2 cm/s	14.4	–
C=C(C)[C@H]1CC=C(C)[C@@H](O)[C@@H]1O	158.8 cm	4.7	46.9 s	65.5	1.3 cm/s	3.9	–
